In publication PMC4608253 (Journal of chromatography. B, Analytical technologies in …, 2015):
Read-outs that look alike come from different tables or passages of the source.

What was measured:
[1] = assay type: physicochemical, mice; details: for Accuracy (RE, %) 25°C for 6 h / Accuracy (RE, %) Frozen for 30 days: stability in mice plasma/blood QC sample; for Accuracy (RE, %) Frozen for 30 days: −80°C; for Accuracy (RE, %) 4°C for 24 h: stability, extracted QC sample in auto-sampler
Outline: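 Blank mouse blood spiked with analytes and vitamin C, then extracted with methanol containing daidzein internal standard (0.5 μM) by 1 min vortex. Spun at 20,000 × g for 15 min and dried under air. Three replicates per QC level were held unextracted at 25°C for 6 h, at −80°C for 30 days, or extracted in the 4°C autosampler for 24 h. Analysed by UPLC-MS/MS (C18, formic acid/acetonitrile, positive MRM); accuracy as RE.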

in vivo = assay type: in vivo, A/J mice; details: for Tmax / AUC(0-inf) / AUC(0-t) / Cmax / half-life: male, A/J, mouse, whole blood, po; for detected in the blood: mice, oral XCHT extract 0.5 g/kg

In the case of CCCCC[C@H](O)CC(=O)CCc1ccc(O)c(OC)c1 [(6)-Gingerol, 6-gingernol], the “Accuracy (RE, %) 25°C for 6 h” value ([1]; spiked concentration 3.9) is reported as 2.8%, the “Accuracy (RE, %) 25°C for 6 h” value ([1]; spiked concentration 62.5) is reported as −2.3% and the “Accuracy (RE, %) 25°C for 6 h” value ([1]; spiked concentration 500) is reported as −1.0%. For the same compound, the “Accuracy (RE, %) Frozen for 30 days” value ([1]; spiked concentration 3.9) was 4.4%, the “Accuracy (RE, %) Frozen for 30 days” value ([1]; spiked concentration 62.5) was −12.1% and the “Accuracy (RE, %) Frozen for 30 days” value ([1]; spiked concentration 500) was 1.2%. The “Accuracy (RE, %) 4°C for 24 h” value ([1]; spiked concentration 3.9) was 2.6%, the “Accuracy (RE, %) 4°C for 24 h” value ([1]; spiked concentration 62.5) was −8.4% and the “Accuracy (RE, %) 4°C for 24 h” value ([1]; spiked concentration 500) was 2%.

With O=c1cc(-c2ccccc2)oc2cc(O)c(O)c(O)c12 [Baicalein, baicalein] the Tmax (in vivo; 0.5 g/kg) was 0.083 h, the AUC(0-inf) (in vivo; 500 mg/kg) was 0.119 ± 0.0338 µM·h and the AUC(0-t) (in vivo; 500 mg/kg) was 0.0854 ± 0.026 µM·h. For the same compound, the Cmax (in vivo; 500 mg/kg) was 32.7 ± 15 nM, the Tmax (in vivo; 500 mg/kg) was 0.083 h and the half-life (in vivo; 500 mg/kg) was 6.85 ± 4.32 h. For the same compound, the “detected in the blood” value (in vivo) was “detected”, the “Accuracy (RE, %) 25°C for 6 h” value ([1]; spiked concentration 3.9) was 10.3% and the “Accuracy (RE, %) 25°C for 6 h” value ([1]; spiked concentration 62.5) was 9.9%. For the same compound, the “Accuracy (RE, %) 25°C for 6 h” value ([1]; spiked concentration 500) was 0.7%, the “Accuracy (RE, %) Frozen for 30 days” value ([1]; spiked concentration 3.9) was −11.4% and the “Accuracy (RE, %) Frozen for 30 days” value ([1]; spiked concentration 62.5) was −14.5%. For the same compound, the “Accuracy (RE, %) Frozen for 30 days” value ([1]; spiked concentration 500) was 9%, the “Accuracy (RE, %) 4°C for 24 h” value ([1]; spiked concentration 3.9) was 12.3% and the “Accuracy (RE, %) 4°C for 24 h” value ([1]; spiked concentration 62.5) was −14%. For the same compound, the “Accuracy (RE, %) 4°C for 24 h” value ([1]; spiked concentration 500) was 13.1%.

For O=C(O)[C@H]1O[C@@H](Oc2cc3oc(-c4ccccc4)cc(=O)c3c(O)c2O)[C@H](O)[C@@H](O)[C@@H]1O [Baicalin, baicalin], the Tmax (in vivo; 0.5 g/kg) was 2.13 ± 1.18 h, the AUC(0-inf) (in vivo; 500 mg/kg) was 9.71 ± 0.709 µM·h and the AUC(0-t) (in vivo; 500 mg/kg) was 8.96 ± 2.08 µM·h. For the same compound, the Cmax (in vivo; 500 mg/kg) was 787 ± 123 nM, the Tmax (in vivo; 500 mg/kg) was 2.57 h and the half-life (in vivo; 500 mg/kg) was 3.11 ± 0.95 h. The “detected in the blood” value (in vivo) was “detected”, the “Accuracy (RE, %) 25°C for 6 h” value ([1]; spiked concentration 3.9) was −5.7% and the “Accuracy (RE, %) 25°C for 6 h” value ([1]; spiked concentration 62.5) was −5.3%. For the same compound, the “Accuracy (RE, %) 25°C for 6 h” value ([1]; spiked concentration 500) was 1.1%, the “Accuracy (RE, %) Frozen for 30 days” value ([1]; spiked concentration 3.9) was 6.7% and the “Accuracy (RE, %) Frozen for 30 days” value ([1]; spiked concentration 62.5) was 14.1%. The “Accuracy (RE, %) Frozen for 30 days” value ([1]; spiked concentration 500) was 4.9%, the “Accuracy (RE, %) 4°C for 24 h” value ([1]; spiked concentration 3.9) was 3.8% and the “Accuracy (RE, %) 4°C for 24 h” value ([1]; spiked concentration 62.5) was 14.8%. For the same compound, the “Accuracy (RE, %) 4°C for 24 h” value ([1]; spiked concentration 500) was 5.2%.

In the case of COc1ccc(-c2coc3cc(O)ccc3c2=O)cc1 [Formononetin, formononetin], the “Accuracy (RE, %) 25°C for 6 h” value ([1]; spiked concentration 3.9) is reported as 8.0%, the “Accuracy (RE, %) 25°C for 6 h” value ([1]; spiked concentration 62.5) is reported as 11.8% and the “Accuracy (RE, %) 25°C for 6 h” value ([1]; spiked concentration 500) is reported as −10.9%. The “Accuracy (RE, %) Frozen for 30 days” value ([1]; spiked concentration 3.9) was 13.5%, the “Accuracy (RE, %) Frozen for 30 days” value ([1]; spiked concentration 62.5) was 13% and the “Accuracy (RE, %) Frozen for 30 days” value ([1]; spiked concentration 500) was 4.9%. For the same compound, the “Accuracy (RE, %) 4°C for 24 h” value ([1]; spiked concentration 3.9) was −8.9%, the “Accuracy (RE, %) 4°C for 24 h” value ([1]; spiked concentration 62.5) was 13.6% and the “Accuracy (RE, %) 4°C for 24 h” value ([1]; spiked concentration 500) was 5%.

CC1(C)[C@@H](O)CC[C@]2(C)[C@H]3C(=O)C=C4[C@@H]5C[C@@](C)(C(=O)O)CC[C@]5(C)CC[C@@]4(C)[C@]3(C)CC[C@@H]12 [GA, glycyrrhetinic acid] showed a Cmax (in vivo; 0.5 g/kg) of 263 ± 87.3 nM, a Tmax (in vivo; 0.5 g/kg) of 7.25 ± 5.5 h and an AUC(0-inf) (in vivo; 500 mg/kg) of 3.3 ± 1.18 µM·h. For the same compound, the AUC(0-t) (in vivo; 500 mg/kg) was 3.3 ± 1.18 µM·h, the Cmax (in vivo; 500 mg/kg) was 263 ± 87.3 nM and the half-life (in vivo; 500 mg/kg) was 4.77 ± 1.93 h. For the same compound, the “Accuracy (RE, %) 25°C for 6 h” value ([1]; spiked concentration 3.9) was 2.1%, the “Accuracy (RE, %) 25°C for 6 h” value ([1]; spiked concentration 62.5) was 1.6% and the “Accuracy (RE, %) 25°C for 6 h” value ([1]; spiked concentration 500) was 8.1%. For the same compound, the “Accuracy (RE, %) Frozen for 30 days” value ([1]; spiked concentration 3.9) was 6.9%, the “Accuracy (RE, %) Frozen for 30 days” value ([1]; spiked concentration 62.5) was 14.0% and the “Accuracy (RE, %) Frozen for 30 days” value ([1]; spiked concentration 500) was 13.5%. The “Accuracy (RE, %) 4°C for 24 h” value ([1]; spiked concentration 3.9) was 5.4%, the “Accuracy (RE, %) 4°C for 24 h” value ([1]; spiked concentration 62.5) was 12% and the “Accuracy (RE, %) 4°C for 24 h” value ([1]; spiked concentration 500) was 14.6%.

O=C1C[C@@H](c2ccc(O[C@@H]3O[C@H](CO)[C@@H](O)[C@H](O)[C@H]3O)cc2)Oc2cc(O)ccc21 [Liquiritin] gave an AUC(0-inf) (in vivo; 500 mg/kg) of 0.137 ± 0.0417 µM·h, an AUC(0-t) (in vivo; 500 mg/kg) of 0.137 ± 0.0417 µM·h and a Cmax (in vivo; 500 mg/kg) of 48.7 ± 38.2 nM. The half-life (in vivo; 500 mg/kg) was 9.33 ± 3.42 h, the “detected in the blood” value (in vivo) was “detected” and the “Accuracy (RE, %) 25°C for 6 h” value ([1]; spiked concentration 0.488) was 7.3%. The “Accuracy (RE, %) 25°C for 6 h” value ([1]; spiked concentration 62.5) was 5.5%, the “Accuracy (RE, %) 25°C for 6 h” value ([1]; spiked concentration 500) was 12.7% and the “Accuracy (RE, %) Frozen for 30 days” value ([1]; spiked concentration 0.488) was 13.9%. For the same compound, the “Accuracy (RE, %) Frozen for 30 days” value ([1]; spiked concentration 62.5) was 13.8%, the “Accuracy (RE, %) Frozen for 30 days” value ([1]; spiked concentration 500) was 10.9% and the “Accuracy (RE, %) 4°C for 24 h” value ([1]; spiked concentration 0.488) was 14.4%. For the same compound, the “Accuracy (RE, %) 4°C for 24 h” value ([1]; spiked concentration 62.5) was 15% and the “Accuracy (RE, %) 4°C for 24 h” value ([1]; spiked concentration 500) was 12.8%.
